Assay results from ChEMBL document CHEMBL3400098, “Aza follow-ups to BI 207524, a thumb pocket 1 HCV NS5B polymerase inhibitor. Part 1: Mitigating the genotoxic liability of an aniline metabolite” (Bioorg Med Chem Lett, 2015).

Columns and labels:
[1] = test system: Hepatitis C virus; experiment: Antiviral activity against Hepatitis C virus genotype 1a infected in human Huh cells assessed as inhibition of viral replication by RT-PCR-based replicon assay; type: functional, cell-based, Hepacivirus hominis; settings: subtype 1a
Outline: (§1)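 HCV replicon EC50 determined in duplicate, using either a GT1b luciferase reporter read-out or RT-PCR quantification of replicon RNA.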

[2] = Half life in human liver microsomes at 2 uM; type: ADME
Outline: (§2)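 Stability in liver microsomes with 2 µM initial compound concentration; half-life recorded.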

[3] = Cytotoxicity against human HuH7 cells assessed as reduction in cell viability by MTT assay; type: cell-based; settings: Huh-7 cells, read-out: TC50 (the source's name)
Outline: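 Cytotoxicity (TC50) measured by MTT read-out in the Huh-7 cell line.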

[4] = Permeability from apical to basolateral side of human Caco2 cells; type: ADME, cell-based; settings: Caco-2, read-out: permeability
Outline: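 Caco-2 permeability measured in the apical-to-basolateral direction, reported in cm/s.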

[5] = Plasma concentration in rat at 4 mg/kg, po as cassette dosing measured at 1 hr post dose; type: ADME, organism-based; set-up: dose 4 mg/kg, route oral
Outline: (§3)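 Cassette dosing: a mixture of 4 compounds, each at 4 mg/kg, given orally to 2 fasted rats in 0.5% methylcellulose, 0.3% Tween-80 and 1% NMP. Plasma sampled at 1 and 2 h. Liver/plasma ratio determined at 2 h.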

[6] = Plasma concentration in rat at 4 mg/kg, po as cassette dosing measured at 2 hrs post dose; type: ADME, organism-based; set-up: dose 4 mg/kg, route oral; outline: as §3
[7] = Half life in rat liver microsomes at 2 uM; type: ADME; outline: as §2
[8] = Inhibition of Hepatitis C virus genotype 1b C-terminal truncated NS5B RNA dependent RNA polymerase delta21 expressed in Escherichia coli by scintillation proximity assay; set-up: species or system Hepatitis C virus subtype 1b
Outline: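 Biochemical polymerase inhibition using a C-terminally truncated GT1b NS5BΔ21 construct. Values are the mean of duplicate measurements (n ≥ 2).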

[9] = test system: Hepatitis C virus; experiment: Antiviral activity against Hepatitis C virus genotype 1b infected in human Huh cells assessed as inhibition of viral replication by luciferase reporter assay; type: functional, cell-based, Hepacivirus hominis; outline: as §1
[10] = Lipophilicity, log D of the compound at pH 7.4; type: physicochemical; settings: buffer
[11] = Ratio of drug up take in liver to plasma of rat at 4 mg/kg, po as cassette dosing measured at 2 hrs post dose; type: ADME, organism-based; set-up: dose 4 mg/kg, route oral; outline: as §3
[12] = test system: Salmonella typhimurium; experiment: Mutagenic activity in Salmonella typhimurium at 315 to 5000 ug/plate by Ames test in absence of S9 fraction; type: toxicity, organism-based; settings: salmonella enterica subsp. enterica serovar typhimurium
Outline: (§4)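 Ames test on the free carboxylic acid forms using multiple strains and strain TA100 of Salmonella typhimurium, at 315–5000 µg per plate, run with and without S9 metabolic activation.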

[13] = test system: Salmonella typhimurium; experiment: Mutagenic activity in Salmonella typhimurium at 315 to 5000 ug/plate by Ames test in presence of S9 fraction; type: toxicity, organism-based; settings: salmonella enterica subsp. enterica serovar typhimurium; outline: as §4

Compound | EC50 [1] | half-life at 2 µM [2] | CC50 [3] | Papp A→B [4] | concentration at 1 h [5] | concentration at 2 h [6] | half-life at 2 µM [7] | IC50 [8] | EC50 [9] | logD [10] | Kp at 2 h [11] | Activity [12] | Activity [13]
CCOc1nc(NC(=O)C2(NC(=O)c3ccc4c(C5CCCC5)c(-c5ncc(Cl)cn5)n(C)c4c3)CCC2)ncc1/C=C/C(=O)O | 0.089 µM | 3.98 h | > 10 µM | 4.3 ×10⁻⁶ cm/s | 100 nM | 30 nM | > 5 h | 0.063 µM | 0.04 µM |  |  |  | 
CCOc1cc(NC(=O)C2(NC(=O)c3ccc4c(C5CCCC5)c(-c5ncc(Cl)cn5)n(C)c4c3)CCC2)nnc1/C=C/C(=O)O |  | 2.27 h | > 10 µM | 1.6 ×10⁻⁶ cm/s |  |  | 3.78 h | 0.08 µM | 0.36 µM | 3.4 |  |  | 
CCOc1nc(NC(=O)C2(NC(=O)c3ccc4c(C5CCCC5)c(-c5ncc(Cl)cn5)n(C)c4c3)CCC2)cnc1/C=C/C(=O)O | 0.034 µM | 2.43 h | > 10 µM | 13 ×10⁻⁶ cm/s | 2100 nM | 900 nM | > 5 h | 0.1 µM | 0.02 µM |  | 5 |  | 
CCOc1nc(N)ccc1/C=C/C(=O)O |  |  |  |  |  |  |  |  |  |  |  | Non-toxic | Non-toxic
CCOc1nc(N)cnc1/C=C/C(=O)O |  |  |  |  |  |  |  |  |  |  |  | Non-toxic | Non-toxic
